From ChEMBL document CHEMBL1142294, “Design and synthesis of benzo-lipoxin A4 analogs with enhanced stability and potent anti-inflammatory properties” (Bioorg Med Chem Lett, 2008) come the findings set out here.

System in one data set: not listed separately
The experiment in a line: Stability assessed as rate of NADH formation in presence of eicosanoid oxido-reductase. The format is ADME. In short, it runs like this:
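Compound at ~15 μM incubated with 50 ng recombinant eicosanoid oxido-reductase in 0.1 M Tris–HCl pH 9.0 with 1 mM NAD⁺, 37 °C, 25 min, while NADH formation was monitored. Initial velocity was taken by linear regression over the linear phase of conversion. Values are means ± SEM, n = 3.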
As for `CCCCC[C@@H](O)/C=C/C=C\C=C\C=C\[C@@H](O)[C@@H](O)CCCC(=O)O`, the Stability was 0.21 µM/min.

Regarding `CCCCC[C@@H](O)/C=C/C=C/c1ccccc1/C=C/[C@@H](O)[C@@H](O)CCCC(=O)OC`, the Stability stood at 0.14 µM/min.

Regarding `CCCCCC/C=C/c1ccccc1/C=C/[C@@H](O)[C@@H](O)CCCC(=O)OC`, the Stability is 0.04 µM/min.

With `CCCCC[C@H](O)/C=C/C=C\C=C\C=C\[C@@H](O)[C@@H](O)CCCC(=O)O` [LIPOXIN A4], the Stability was found to be 2.42 µM/min.

Regarding `CCCCCC(O)c1ccccc1/C=C/[C@@H](O)[C@@H](O)CCCC(=O)OC` (mixture of isomers), the Stability was determined as 0.09 µM/min.

Consider `CCCCC[C@@H](O)/C=C/c1ccccc1/C=C/[C@@H](O)[C@@H](O)CCCC(=O)OC`, for which the Stability was 0.19 µM/min.

With `CCCCC[C@@H](O)/C=C/c1cccc(/C=C/[C@@H](O)[C@@H](O)CCCC(=O)OC)c1`, the Stability was found to be 0.45 µM/min.

In a further data set the test system is Mus musculus. As to the kind of experiment: Antiinflammatory activity against FVB mouse assessed as inhibition of zymosan-induced neutrophil infiltration at 15 ug/kg, iv relative to control. The format is functional. In short, it runs like this: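 Male FVB mice, 6–8 weeks old, given 15 μg kg⁻¹ by intravenous bolus into the tail vein in 100 μL sterile saline, then an intraperitoneal injection of zymosan A (1 mg/1 mL). Peritoneal lavage was collected at 2 h, and total leukocytes, PMNs and monocytes were counted. PMN inhibition is relative to zymosan A plus saline vehicle. Values are means ± SEM, n = 5–10.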
In the case of `CCCCC[C@@H](O)/C=C/C=C/c1ccccc1/C=C/[C@@H](O)[C@@H](O)CCCC(=O)OC`, the inhibition in vivo at 0.015 mg/kg turned out to be 17.3%.

For `CCCCCC/C=C/c1ccccc1/C=C/[C@@H](O)[C@@H](O)CCCC(=O)OC`, the inhibition in vivo at 0.015 mg/kg was 23.9%.

Take `COC(=O)CCC[C@H](O)[C@H](O)/C=C/C=C/C=C\C=C\[C@H](O)COc1ccc(F)cc1`: the inhibition in vivo at 0.015 mg/kg stood at 40.5%.

With `CCCCCC(O)c1ccccc1/C=C/[C@@H](O)[C@@H](O)CCCC(=O)OC` (mixture of isomers), the inhibition in vivo at 0.015 mg/kg worked out at 22.3%.

For the compound `CCCCC[C@@H](O)/C=C/c1ccccc1/C=C/[C@@H](O)[C@@H](O)CCCC(=O)OC`, the inhibition in vivo at 0.015 mg/kg is 32.2%.

Regarding `CCCCC[C@@H](O)/C=C/c1cccc(/C=C/[C@@H](O)[C@@H](O)CCCC(=O)OC)c1`, the inhibition in vivo at 0.015 mg/kg was found to be 32%.

As usually defined, the inhibition in vivo is the share of the control response that was lost under treatment.
